Measurements reported in ChEMBL document CHEMBL3352155, “Synthesis, antitumor activity, and structure-activity relationship study of trihydroxylated 2,4,6-triphenyl pyridines as potent and selective topoisomerase II inhibitors” (Eur J Med Chem, 2014).
Structures can show the parent of a compound that is named as a salt.

Assays:
DU-145 = experiment: Cytotoxicity against human DU145 cells after 4 days by CCK-8 assay; assay type: functional, cell-based; conditions: DU-145, 96 h
Summary of the method: (§1)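 Cells were seeded at 2–4 × 10^4 per well and grown overnight in medium with 10% FBS at 37 °C under 5% CO2. On day 2, after 4 h FBS starvation, the medium was replaced with medium holding graded compound concentrations. On day 4, CCK-8 was added for 4 h and A450 was read. IC50 came from a four-parameter logistic fit; three experiments run in triplicate.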

T47D = experiment: Cytotoxicity against human T47D cells after 4 days by CCK-8 assay; assay type: functional, cell-based; conditions: 96 h; summary of the method: as §1
HEK293 = experiment: Cytotoxicity against HEK293 cells after 4 days by CCK-8 assay; assay type: cell-based; conditions: Homo sapiens, HEK293, 96 h; summary of the method: as §1
[1] = molecular target: T1, DNA topoisomerase 1 (Homo sapiens) (UniProt P11387); experiment: Inhibition of recombinant human DNA topoisomerase 1 assessed as relaxation of supercoiled DNA pBR322 at 100 uM after 30 mins using ethidium bromide staining by agarose gel electrophoresis
T1 sequence (whole entry): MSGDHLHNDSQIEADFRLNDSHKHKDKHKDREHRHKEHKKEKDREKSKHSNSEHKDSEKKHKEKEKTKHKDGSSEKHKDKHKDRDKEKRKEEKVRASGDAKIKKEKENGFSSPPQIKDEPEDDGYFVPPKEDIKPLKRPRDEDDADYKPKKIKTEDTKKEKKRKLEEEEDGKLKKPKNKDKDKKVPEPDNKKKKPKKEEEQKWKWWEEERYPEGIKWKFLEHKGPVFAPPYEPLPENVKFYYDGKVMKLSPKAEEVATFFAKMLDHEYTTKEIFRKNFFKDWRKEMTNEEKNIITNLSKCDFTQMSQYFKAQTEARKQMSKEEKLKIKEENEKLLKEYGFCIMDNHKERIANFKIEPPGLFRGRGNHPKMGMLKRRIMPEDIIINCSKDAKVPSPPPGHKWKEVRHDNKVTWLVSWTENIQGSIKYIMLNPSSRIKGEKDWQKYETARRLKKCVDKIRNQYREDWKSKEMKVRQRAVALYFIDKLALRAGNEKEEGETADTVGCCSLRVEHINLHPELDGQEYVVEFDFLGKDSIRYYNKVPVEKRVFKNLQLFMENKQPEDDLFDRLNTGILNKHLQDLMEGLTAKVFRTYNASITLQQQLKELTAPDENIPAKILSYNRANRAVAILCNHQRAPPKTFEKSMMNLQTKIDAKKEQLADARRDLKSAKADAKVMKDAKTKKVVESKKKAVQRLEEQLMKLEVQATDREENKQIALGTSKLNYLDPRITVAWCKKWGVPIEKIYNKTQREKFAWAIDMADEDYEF
Summary of the method: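 A mix of 100 ng supercoiled pBR322 and 1 unit recombinant human topo I, with or without compound, was held 30 min at 37 °C. Buffer was 10 mM Tris-HCl pH 7.9, 150 mM NaCl, 0.1% BSA, 1 mM spermidine and 5% glycerol. A sarcosyl stop solution ended the reaction. Products ran on 1% agarose in TAE at 15 V for 7 h, were stained with ethidium bromide and quantitated under UV.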

[2] = Cytotoxicity against human HCT15 cells […] by CCK-8 assay; assay type: functional, cell-based; conditions: HCT-15; summary of the method: as §1
[3] = molecular target: DNA topoisomerase 2-alpha (Homo sapiens) (UniProt P11388); experiment: Inhibition of recombinant human DNA topoisomerase 2alpha assessed as relaxation of supercoiled DNA pBR322 at 100 uM after 30 mins using ethidium bromide staining by agarose gel electrophoresis
Summary of the method: (§2)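 The reaction held 200 ng supercoiled pBR322 with 1 unit human topo IIα, with or without compound, for 30 min at 30 °C. Buffer was 10 mM Tris-HCl pH 7.9, 50 mM NaCl, 5 mM MgCl2, 1 mM EDTA, 1 mM ATP and BSA. EDTA was added to stop it. Products ran on 1% agarose in TAE at 25 V for 4 h, were stained with ethidium bromide, and supercoiled DNA was quantitated under UV.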

[4] = molecular target: DNA topoisomerase 2-alpha (Homo sapiens) (UniProt P11388); experiment: Inhibition of recombinant human DNA topoisomerase 2alpha assessed as relaxation of supercoiled DNA pBR322 at 20 uM after 30 mins using ethidium bromide staining by agarose gel electrophoresis; summary of the method: as §2

DNA topoisomerase 2-alpha (Homo sapiens), sequence (P11388 whole entry): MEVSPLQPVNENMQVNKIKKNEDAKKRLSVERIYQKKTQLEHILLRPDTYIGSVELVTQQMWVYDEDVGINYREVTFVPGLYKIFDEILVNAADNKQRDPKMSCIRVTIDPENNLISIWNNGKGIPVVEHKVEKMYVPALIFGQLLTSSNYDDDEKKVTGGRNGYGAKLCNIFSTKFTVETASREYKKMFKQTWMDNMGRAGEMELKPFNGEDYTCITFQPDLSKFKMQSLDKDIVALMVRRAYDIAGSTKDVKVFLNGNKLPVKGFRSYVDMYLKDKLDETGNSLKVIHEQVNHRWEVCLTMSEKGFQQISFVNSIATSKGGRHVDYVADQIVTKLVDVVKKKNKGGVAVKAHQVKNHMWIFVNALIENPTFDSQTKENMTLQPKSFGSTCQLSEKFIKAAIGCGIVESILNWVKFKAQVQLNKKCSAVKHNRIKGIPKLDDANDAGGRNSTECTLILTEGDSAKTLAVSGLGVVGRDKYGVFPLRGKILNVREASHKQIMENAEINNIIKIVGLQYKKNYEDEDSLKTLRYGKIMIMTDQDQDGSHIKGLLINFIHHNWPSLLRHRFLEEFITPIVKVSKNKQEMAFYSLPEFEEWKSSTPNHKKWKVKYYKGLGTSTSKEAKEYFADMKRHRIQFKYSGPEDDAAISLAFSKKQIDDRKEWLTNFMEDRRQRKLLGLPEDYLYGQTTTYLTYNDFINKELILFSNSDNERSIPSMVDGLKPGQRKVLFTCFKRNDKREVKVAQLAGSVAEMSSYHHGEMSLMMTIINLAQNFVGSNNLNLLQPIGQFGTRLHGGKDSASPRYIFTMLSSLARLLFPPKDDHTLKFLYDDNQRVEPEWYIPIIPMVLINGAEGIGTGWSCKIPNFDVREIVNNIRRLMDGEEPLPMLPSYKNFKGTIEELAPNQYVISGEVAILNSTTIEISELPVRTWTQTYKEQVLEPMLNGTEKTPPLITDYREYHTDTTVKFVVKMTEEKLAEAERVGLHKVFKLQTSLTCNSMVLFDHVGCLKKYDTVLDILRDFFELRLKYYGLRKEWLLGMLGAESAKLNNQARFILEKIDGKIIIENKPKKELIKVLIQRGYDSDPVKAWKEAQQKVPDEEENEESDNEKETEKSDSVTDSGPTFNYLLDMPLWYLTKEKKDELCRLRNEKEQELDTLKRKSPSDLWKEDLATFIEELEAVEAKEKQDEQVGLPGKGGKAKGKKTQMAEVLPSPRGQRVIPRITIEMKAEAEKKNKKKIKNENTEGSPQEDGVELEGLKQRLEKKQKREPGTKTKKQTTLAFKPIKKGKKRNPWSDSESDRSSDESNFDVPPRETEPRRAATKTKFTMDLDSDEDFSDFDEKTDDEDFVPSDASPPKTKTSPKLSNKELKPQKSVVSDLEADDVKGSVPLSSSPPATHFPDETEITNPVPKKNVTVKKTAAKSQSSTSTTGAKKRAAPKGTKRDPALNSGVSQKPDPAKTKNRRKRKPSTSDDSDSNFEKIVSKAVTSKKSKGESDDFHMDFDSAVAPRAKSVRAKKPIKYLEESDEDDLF

inhibition [1] [%]	inhibition [3] [%]	inhibition [4] [%]	Structure (SMILES)	IC50 (DU-145) [µM]	IC50 (T47D) [µM]	IC50 (HEK293) [µM]	IC50 [2] [µM]
3.7	46.9	2.9	Oc1ccc(-c2cc(-c3ccccc3O)nc(-c3ccccc3O)c2)cc1	> 50	18.3	> 50	> 50
0	100	15.8	Oc1ccc(-c2cc(-c3ccc(O)cc3)nc(-c3cccc(O)c3)c2)cc1	5.8	4.47	0.84	3.52
0	100	9.6	Oc1ccc(-c2cc(-c3cccc(O)c3)nc(-c3cccc(O)c3)c2)cc1	1.76	2.23	0.73	3.81
0.3	77.6	21.3	Oc1ccc(-c2cc(-c3ccccc3O)cc(-c3ccccc3O)n2)cc1	0.36	0.96	6.99	8.24
8.4	31.3	1.6	Oc1ccc(-c2cc(-c3cccc(O)c3)cc(-c3ccccc3O)n2)cc1	> 50	> 50	> 50	> 50
0	95.1	10.1	Oc1ccccc1-c1cc(-c2ccccc2O)nc(-c2ccccc2O)c1	5.04	2.51	0.14	2.18
0	92.2	7.4	Oc1ccc(-c2cc(-c3ccccc3O)cc(-c3cccc(O)c3)n2)cc1	5.37	0.65	5.65	4.85
3.8	79.1	7.9	Oc1ccc(-c2cc(-c3ccc(O)cc3)nc(-c3ccc(O)cc3)c2)cc1	3.16	4.27	0.79	5.12
0	90.1	48.2	Oc1ccc(-c2cc(-c3cccc(O)c3)cc(-c3ccc(O)cc3)n2)cc1	1.4	4.07	> 50	> 50
0	87.9	6.6	Oc1cccc(-c2cc(-c3ccccc3O)cc(-c3ccccc3O)n2)c1	3.98	5.76	0.73	3.39
0.4	100	5.4	Oc1ccc(-c2cc(-c3ccccc3O)cc(-c3ccc(O)cc3)n2)cc1	0.98	5.35	0.78	1.92
1.5	80.6	38.5	Oc1ccc(-c2cc(-c3cccc(O)c3)nc(-c3ccccc3O)c2)cc1	3.42	4.81	7.42	5.83
0	44	1.8	Oc1ccc(-c2cc(-c3ccc(O)cc3)nc(-c3ccccc3O)c2)cc1	> 50	> 50	26.3	> 50
0	100	9.3	Oc1cccc(-c2cc(-c3ccccc3O)cc(-c3cccc(O)c3)n2)c1	> 50	4.57	0.13	5.15
–	–	–	CC[C@@]1(O)C(=O)OCc2c1cc1n(c2=O)Cc2cc3ccccc3nc2-1 [CAMPTOTHECIN]	–	0.75	0.28	1.98
0	100	3.7	Oc1ccc(-c2cc(-c3cccc(O)c3)cc(-c3cccc(O)c3)n2)cc1	1.94	3.92	1.56	3.09
–	–	–	COc1cc([C@@H]2c3cc4c(cc3[C@@H](O[C@@H]3O[C@@H]5CO[C@@H](C)O[C@H]5[C@H](O)[C@H]3O)[C@H]3COC(=O)[C@H]23)OCO4)cc(OC)c1O [ETOPOSIDE]	–	8.74	1.04	7.74
0	100	8.3	Oc1cccc(-c2cc(-c3cccc(O)c3)nc(-c3cccc(O)c3)c2)c1	4.04	2.05	0.74	3.95
1.9	11.3	–	Oc1cccc(-c2cc(-c3cccc(O)c3)nc(-c3ccccc3O)c2)c1	> 50	> 50	> 50	> 50
4.9	99.4	7.1	Oc1cccc(-c2cc(-c3ccccc3O)nc(-c3ccccc3O)c2)c1	5.4	3.42	0.08	5.02
–	–	–	COc1cccc2c1C(=O)c1c(O)c3c(c(O)c1C2=O)C[C@@](O)(C(=O)CO)C[C@@H]3O[C@H]1C[C@H](N)[C@H](O)[C@H](C)O1 [DOXORUBICIN HYDROCHLORIDE]	3.89	3.12	1.22	–
